In ChEMBL document CHEMBL5247671, “Design and Synthesis of Pyrazole-Based Macrocyclic Kinase Inhibitors Targeting BMPR2” (ACS Med Chem Lett, 2023):

Molecular target: T1, Bone morphogenetic protein receptor type-2 (Homo sapiens) (UniProt Q13873)
T1 sequence (whole entry): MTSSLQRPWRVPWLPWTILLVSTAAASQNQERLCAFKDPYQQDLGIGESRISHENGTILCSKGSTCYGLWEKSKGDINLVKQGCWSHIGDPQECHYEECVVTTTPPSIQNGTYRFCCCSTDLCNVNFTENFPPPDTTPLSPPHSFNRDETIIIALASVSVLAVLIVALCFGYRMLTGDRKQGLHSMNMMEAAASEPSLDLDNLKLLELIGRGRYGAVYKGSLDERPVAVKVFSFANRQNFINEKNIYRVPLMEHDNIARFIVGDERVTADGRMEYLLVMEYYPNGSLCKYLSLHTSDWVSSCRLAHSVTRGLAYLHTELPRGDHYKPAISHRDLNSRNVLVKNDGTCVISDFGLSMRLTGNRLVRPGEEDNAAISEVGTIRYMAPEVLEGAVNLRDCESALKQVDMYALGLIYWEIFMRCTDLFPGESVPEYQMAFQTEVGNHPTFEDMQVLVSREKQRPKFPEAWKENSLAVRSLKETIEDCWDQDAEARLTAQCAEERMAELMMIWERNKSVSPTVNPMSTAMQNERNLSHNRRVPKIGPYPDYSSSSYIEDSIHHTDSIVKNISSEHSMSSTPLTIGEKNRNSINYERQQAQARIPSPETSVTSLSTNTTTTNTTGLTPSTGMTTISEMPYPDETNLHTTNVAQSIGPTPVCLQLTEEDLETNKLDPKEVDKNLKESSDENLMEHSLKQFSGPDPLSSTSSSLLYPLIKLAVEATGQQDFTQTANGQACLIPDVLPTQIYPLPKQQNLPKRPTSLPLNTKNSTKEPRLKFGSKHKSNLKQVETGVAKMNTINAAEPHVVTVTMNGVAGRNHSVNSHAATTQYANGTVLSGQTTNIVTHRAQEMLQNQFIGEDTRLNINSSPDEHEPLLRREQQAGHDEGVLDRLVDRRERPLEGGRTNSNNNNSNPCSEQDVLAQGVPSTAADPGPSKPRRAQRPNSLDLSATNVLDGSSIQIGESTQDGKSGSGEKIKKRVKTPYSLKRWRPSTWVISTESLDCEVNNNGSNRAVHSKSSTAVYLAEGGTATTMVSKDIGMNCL
Test: Binding affinity to BMPR2 (unknown origin) assessed as change in entropy by ITC assay
How it was run: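 Binding measured by isothermal titration calorimetry against the recombinant BMPR2 kinase domain. Thermodynamic binding parameters, including the dissociation constant, were derived from the titration data.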

- deltaS: 3.7 cal/mol.K
Compound: O=C1NCCc2ccc(cc2)Nc2nccc(n2)Nc2cc1[nH]n2
